According to ChEMBL document CHEMBL5303300, “EUbOPEN Chemogenomics Library - Multiplex” (2023):
Where “and” joins values, the source holds several entries; their conditions need not be identical. Equal entries are not always repeated.

Key:
Format in all cases: toxicity, cell-based
HEK-293T = assay: Multiplex assay against HEK293T; conditions: human, 10 µM, compound concentration 10 uM, number of replicates 2
Summary of the method: (§1)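 Imaging took place on a CQ1 microscope at 37°C and 5% CO2 once compound had been added to live cells stained at seeding with Hoechst33342, BioTracker Green Microtubule Cytoskeleton Dye, MitoTracker Red and Annexin V Alexa Fluor 680. CellPathfinder machine-learning gating classed cells as Hoechst high-intensity objects or normal cells, classed normal cells as having healthy, pyknosed or fragmented nuclei, and classed pyknosed cells as mitotic or apoptotic. Tubulin, mitochondrial-mass and membrane-permeability phenotypes are per cents of the healthy-nucleus cells.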

U2OS = assay: Multiplex assay against U2OS; conditions: human, 10 µM, compound concentration 10 uM, number of replicates 2; summary of the method: as §1
Fibroblast = assay: Multiplex assay against human fibroblast; conditions: 10 µM, compound concentration 10 uM, number of replicates 2; summary of the method: as §1

SMILES: CCOC(=O)Nc1cc(-c2ccc(C)c(NS(C)(=O)=O)c2)nn2c(C)nnc12
- Population Apoptotic (%) (HEK-293T; 12 h): 36% and 38% and 52% and 40%
- Population Fragmented Nuclei (%) (HEK-293T; 12 h): 2% and 3%
- Population Healthy Nuclei (%) (HEK-293T; 12 h): 78% and 74% and 75% and 79%
- Population Hoechst High Intensity Objects (%) (HEK-293T; 12 h): 4% and 3%
- Population Membrane Permeable-Phenotype (%) (HEK-293T; 12 h): 5% and 11% and 2%
- Population Mitochondria Different-Phenotype (%) (HEK-293T; 12 h): 15% and 28% and 21% and 20%
- Population Mitotic Cells (%) (HEK-293T; 12 h): 63% and 61% and 47% and 59%
- Population Normal (%) (HEK-293T; 12 h): 95% and 96%
- Population Pyknosed Nuclei (%) (HEK-293T; 12 h): 19% and 22% and 21% and 17%
- Population Tubulin-Different-Phenotype (%) (HEK-293T; 12 h): 56% and 71% and 58% and 55%
- Total Cell Count (HEK-293T; 12 h): 892 and 664 and 646 and 672
- Population Apoptotic (%) (HEK-293T; 24 h): 40% and 25% and 30% and 24%
- Population Fragmented Nuclei (%) (HEK-293T; 24 h): 3% and 4% and 2%
- Population Healthy Nuclei (%) (HEK-293T; 24 h): 82% and 86% and 84% and 85%
- Population Hoechst High Intensity Objects (%) (HEK-293T; 24 h): 5% and 4%
- Population Membrane Permeable-Phenotype (%) (HEK-293T; 24 h): 3% and 0% and 1%
- Population Mitotic Cells (%) (HEK-293T; 24 h): 59% and 75% and 69%
- Population Normal (%) (HEK-293T; 24 h): 94% and 95%
- Population Pyknosed Nuclei (%) (HEK-293T; 24 h): 13% and 9% and 12% and 10%
- Population Tubulin-Different-Phenotype (%) (HEK-293T; 24 h): 32% [middle of 4 runs]
- Total Cell Count (HEK-293T; 24 h): 755 and 1187 and 821 and 806
- Population Apoptotic (%) (HEK-293T; 48 h): 25% and 42% and 30% and 29%
- Population Fragmented Nuclei (%) (HEK-293T; 48 h): 9% and 5% and 7% and 6%
- Population Healthy Nuclei (%) (HEK-293T; 48 h): 83% and 79% and 80% and 82%
- Population Hoechst High Intensity Objects (%) (HEK-293T; 48 h): 5% and 9%
- Population Membrane Permeable-Phenotype (%) (HEK-293T; 48 h): 0% and 1%
- Population Mitotic Cells (%) (HEK-293T; 48 h): 75% and 57% and 69% and 70%
- Population Normal (%) (HEK-293T; 48 h): 94% and 90%
- Population Pyknosed Nuclei (%) (HEK-293T; 48 h): 7% and 15% and 11%
- Total Cell Count (HEK-293T; 48 h): 1217 and 690 and 964 and 833
- Population Apoptotic (%) (U2OS; 12 h): 54% and 50% and 20%
- Population Healthy Nuclei (%) (U2OS; 12 h): 66% and 75% and 76% and 53%
- Population Hoechst High Intensity Objects (%) (U2OS; 12 h): 0%
- Population Membrane Permeable-Phenotype (%) (U2OS; 12 h): 3% and 0% and 5%
- Population Mitochondria Different-Phenotype (%) (U2OS; 12 h): 3% [middle of 4 runs]
- Population Mitotic Cells (%) (U2OS; 12 h): 45% and 50% and 80%
- Population Normal (%) (U2OS; 12 h): 100%
- Population Pyknosed Nuclei (%) (U2OS; 12 h): 24% and 19% and 17% and 15%
- Population Tubulin-Different-Phenotype (%) (U2OS; 12 h): 59% [middle of 4 runs]
- Population Apoptotic (%) (U2OS; 24 h): 70% and 65% and 53% and 66%
- Population Healthy Nuclei (%) (U2OS; 24 h): 59% and 69% and 67% and 50%
- Population Hoechst High Intensity Objects (%) (U2OS; 24 h): 0%
- Population Membrane Permeable-Phenotype (%) (U2OS; 24 h): 6% [middle of 4 runs]
- Population Mitotic Cells (%) (U2OS; 24 h): 29% and 35% and 46% and 33%
- Population Normal (%) (U2OS; 24 h): 100% and 99%
- Population Pyknosed Nuclei (%) (U2OS; 24 h): 20% [middle of 4 runs]
- Population Tubulin-Different-Phenotype (%) (U2OS; 24 h): 71% [middle of 4 runs]
- Population Apoptotic (%) (U2OS; 48 h): 85% and 72% and 76%
- Population Fragmented Nuclei (%) (U2OS; 48 h): 30% and 20% and 18%
- Population Healthy Nuclei (%) (U2OS; 48 h): 30% and 33% and 51%
- Population Hoechst High Intensity Objects (%) (U2OS; 48 h): 0% and 3%
- Population Mitochondria Different-Phenotype (%) (U2OS; 48 h): 9% and 0% and 3%
- Population Mitotic Cells (%) (U2OS; 48 h): 14% and 27% and 23%
- Population Normal (%) (U2OS; 48 h): 100% and 96% and 99%
- Population Pyknosed Nuclei (%) (U2OS; 48 h): 38% and 45% and 27% and 29%
- Population Apoptotic (%) (Fibroblast; 12 h): 56% and 50% and 58% and 35%
- Population Fragmented Nuclei (%) (Fibroblast; 12 h): 24% [middle of 4 runs]
- Population Healthy Nuclei (%) (Fibroblast; 12 h): 74% and 67% and 65% and 60%
- Population Hoechst High Intensity Objects (%) (Fibroblast; 12 h): 0%
- Population Mitochondria Different-Phenotype (%) (Fibroblast; 12 h): 4% and 3% and 1%
- Population Mitotic Cells (%) (Fibroblast; 12 h): 43% and 50% and 41% and 64%
- Population Normal (%) (Fibroblast; 12 h): 99% and 100%
- Population Pyknosed Nuclei (%) (Fibroblast; 12 h): 13% and 8%
- Population Tubulin-Different-Phenotype (%) (Fibroblast; 12 h): 52% and 63% and 54% and 62%
- Total Cell Count (Fibroblast; 12 h): 238 and 256 and 323 and 254
- Population Apoptotic (%) (Fibroblast; 24 h): 52% and 69% and 65% and 42%
- Population Fragmented Nuclei (%) (Fibroblast; 24 h): 33% and 20% and 21% and 34%
- Population Healthy Nuclei (%) (Fibroblast; 24 h): 58% and 68% and 66% and 56%
- Population Hoechst High Intensity Objects (%) (Fibroblast; 24 h): 0%
- Population Membrane Permeable-Phenotype (%) (Fibroblast; 24 h): 11% and 5% and 12%
- Population Mitochondria Different-Phenotype (%) (Fibroblast; 24 h): 7% and 4% and 2%
- Population Mitotic Cells (%) (Fibroblast; 24 h): 47% and 30% and 34% and 57%
- Population Normal (%) (Fibroblast; 24 h): 100%
- Population Pyknosed Nuclei (%) (Fibroblast; 24 h): 7% and 11% and 8%
- Population Tubulin-Different-Phenotype (%) (Fibroblast; 24 h): 57% and 33% and 29% and 43%
- Total Cell Count (Fibroblast; 24 h): 314 and 289 and 319 and 299
- Population Apoptotic (%) (Fibroblast; 48 h): 80% and 97% and 72%
- Population Fragmented Nuclei (%) (Fibroblast; 48 h): 16% and 27% and 31%
- Population Healthy Nuclei (%) (Fibroblast; 48 h): 71% and 60% and 67% and 52%
- Population Hoechst High Intensity Objects (%) (Fibroblast; 48 h): 0%
- Population Membrane Permeable-Phenotype (%) (Fibroblast; 48 h): 10% [middle of 4 runs]
- Population Mitochondria Different-Phenotype (%) (Fibroblast; 48 h): 1% and 9% and 3% and 8%
- Population Normal (%) (Fibroblast; 48 h): 100%
- Population Pyknosed Nuclei (%) (Fibroblast; 48 h): 12% and 16%
- Population Tubulin-Different-Phenotype (%) (Fibroblast; 48 h): 24% and 48% and 26% and 34%
- Total Cell Count (Fibroblast; 48 h): 248 and 265 and 292 and 250
